Experimental data: ChEMBL document CHEMBL1152649, “Synthesis, cytotoxicity and human telomerase inhibition activities of a series of 1,2-heteroannelated anthraquinones and anthra[1,2-d]imidazole-6,11-dione homologues” (2009)
Active and inactive are the calls of the source. No cut-off for these calls is given here.

Tests used:
SNB-75 = assay: Antiproliferative activity against human SNB75 cells assessed as cell growth at 10 uM; type: functional; details: read-out: Activity
In short: (§1)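 NCI 60 cell line panel, single dose (10^-5 M), run per the Developmental Therapeutics Program protocol (one dose mean graph). Each result is the growth percentage of treated cells relative to untreated control cells.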

HL-60(TB) = assay: Antiproliferative activity against human HL-60(TB) cells assessed as cell growth at 10 uM; type: functional; details: read-out: Activity
In short: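 NCI Developmental Therapeutics Program 60-cell-line one-dose screen at 10^-5 M. Readout is growth percentage of treated cells relative to untreated control cells.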

OVCAR-8 = assay: Antiproliferative activity against human OVCAR8 cells assessed as cell growth at 10 uM; type: functional; details: read-out: Activity
In short: (§2)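 NCI 60 cell line panel, single-dose screen (10^-5 M) run by the developmental therapeutics program protocol. Results are given as growth percent of treated cells relative to untreated control cells for each line.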

SR = assay: Antiproliferative activity against human SR cells assessed as cell growth at 10 uM; type: functional; details: read-out: Activity; in short: as §1
[1] = Cytotoxicity against human H1299 cells at 100 uM after 48 hrs by MTT assay; type: functional; details: NCI-H1299, 48 h
In short: (§3)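 H1299 non-small cell lung cancer cells were grown in RPMI 1640 with 10% FBS, penicillin and streptomycin at 37 °C under 5% CO2. About 2 × 10³ cells per well were seeded and left 24 h. Compounds were dissolved fresh in DMSO, diluted into complete medium and applied for 48 h. MTT was then added for 4 h at 37 °C, followed by lysis buffer (20% SDS, 50% DMF) for 16 h, and absorbance was read at 550 nm.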

HT-29 = assay: Antiproliferative activity against human HT-29 cells assessed as cell growth at 10 uM; type: functional; details: read-out: Activity; in short: as §2
OVCAR-5 = assay: Antiproliferative activity against human OVCAR5 cells assessed as cell growth at 10 uM; type: functional; details: read-out: Activity; in short: as §2
SK-OV-3 = assay: Antiproliferative activity against human SKOV3 cells assessed as cell growth at 10 uM; type: functional; details: read-out: Activity; in short: as §2
SW-620 = assay: Antiproliferative activity against human SW620 cells assessed as cell growth at 10 uM; type: functional; details: read-out: Activity; in short: as §1
UACC-62 = assay: Antiproliferative activity against human UACC62 cells assessed as cell growth at 10 uM; type: functional; details: read-out: Activity; in short: as §1
UO-31 = assay: Antiproliferative activity against human UO31 cells assessed as cell growth at 10 uM; type: functional; details: read-out: Activity; in short: as §1
SK-MEL-2 = assay: Antiproliferative activity against human SK-MEL-2 cells assessed as cell growth at 10 uM; type: functional; details: read-out: Activity; in short: as §2
SN12C = assay: Antiproliferative activity against human SN12C cells assessed as cell growth at 10 uM; type: functional; details: read-out: Activity; in short: as §2
SK-MEL-5 = assay: Antiproliferative activity against human SK-MEL-5 cells assessed as cell growth at 10 uM; type: functional; details: read-out: Activity; in short: as §2
HCT-116 = assay: Antiproliferative activity against human HCT116 cells assessed as cell growth at 10 uM; type: functional; details: read-out: Activity; in short: as §2
K562 = assay: Antiproliferative activity against human K562 cells assessed as cell growth at 10 uM; type: functional; details: read-out: Activity; in short: as §2
NCI/ADR-RES = assay: Antiproliferative activity against human NCI/ADR-RES cells assessed as cell growth at 10 uM; type: functional; details: read-out: Activity; in short: as §2
[2] = Cytotoxicity against human H1299 cells at 10 uM after 48 hrs by MTT assay; type: functional; details: NCI-H1299, 48 h; in short: as §3
MCF7 = assay: Antiproliferative activity against human MCF7 cells assessed as cell growth at 10 uM; type: functional; details: read-out: Activity; in short: as §2
NCI-H226 = assay: Antiproliferative activity against human NCI-H226 cells assessed as cell growth at 10 uM; type: functional; details: read-out: Activity; in short: as §2
T47D = assay: Antiproliferative activity against human T47D cells assessed as cell growth at 10 uM; type: functional; details: read-out: Activity; in short: as §1
SF-539 = assay: Antiproliferative activity against human SF539 cells assessed as cell growth at 10 uM; type: functional; details: read-out: Activity; in short: as §2
ACHN = assay: Antiproliferative activity against human ACHN cells assessed as cell growth at 10 uM; type: functional; details: read-out: Activity; in short: as §2
COLO 205 = assay: Antiproliferative activity against human COLO205 cells assessed as cell growth at 10 uM; type: functional; details: read-out: Activity; in short: as §2
HCC 2998 = assay: Antiproliferative activity against human HCC2998 cells assessed as cell growth at 10 uM; type: functional; details: read-out: Activity; in short: as §2
NCI-H23 = assay: Antiproliferative activity against human NCI-H23 cells assessed as cell growth at 10 uM; type: functional; details: read-out: Activity; in short: as §2
[3] = Antiproliferative activity against human RPMI8266 cells assessed as cell growth at 10 uM; type: functional; details: read-out: Activity; in short: as §2
[4] = target: Telomerase reverse transcriptase (Homo sapiens) (UniProt O14746); assay: Inhibition of TERT in human H1299 cells assessed as residual transcriptional activity at 1 uM after 24 hrs by SEAP reporter gene assay; values are per cent of control
Telomerase reverse transcriptase (Homo sapiens), sequence (O14746 whole entry): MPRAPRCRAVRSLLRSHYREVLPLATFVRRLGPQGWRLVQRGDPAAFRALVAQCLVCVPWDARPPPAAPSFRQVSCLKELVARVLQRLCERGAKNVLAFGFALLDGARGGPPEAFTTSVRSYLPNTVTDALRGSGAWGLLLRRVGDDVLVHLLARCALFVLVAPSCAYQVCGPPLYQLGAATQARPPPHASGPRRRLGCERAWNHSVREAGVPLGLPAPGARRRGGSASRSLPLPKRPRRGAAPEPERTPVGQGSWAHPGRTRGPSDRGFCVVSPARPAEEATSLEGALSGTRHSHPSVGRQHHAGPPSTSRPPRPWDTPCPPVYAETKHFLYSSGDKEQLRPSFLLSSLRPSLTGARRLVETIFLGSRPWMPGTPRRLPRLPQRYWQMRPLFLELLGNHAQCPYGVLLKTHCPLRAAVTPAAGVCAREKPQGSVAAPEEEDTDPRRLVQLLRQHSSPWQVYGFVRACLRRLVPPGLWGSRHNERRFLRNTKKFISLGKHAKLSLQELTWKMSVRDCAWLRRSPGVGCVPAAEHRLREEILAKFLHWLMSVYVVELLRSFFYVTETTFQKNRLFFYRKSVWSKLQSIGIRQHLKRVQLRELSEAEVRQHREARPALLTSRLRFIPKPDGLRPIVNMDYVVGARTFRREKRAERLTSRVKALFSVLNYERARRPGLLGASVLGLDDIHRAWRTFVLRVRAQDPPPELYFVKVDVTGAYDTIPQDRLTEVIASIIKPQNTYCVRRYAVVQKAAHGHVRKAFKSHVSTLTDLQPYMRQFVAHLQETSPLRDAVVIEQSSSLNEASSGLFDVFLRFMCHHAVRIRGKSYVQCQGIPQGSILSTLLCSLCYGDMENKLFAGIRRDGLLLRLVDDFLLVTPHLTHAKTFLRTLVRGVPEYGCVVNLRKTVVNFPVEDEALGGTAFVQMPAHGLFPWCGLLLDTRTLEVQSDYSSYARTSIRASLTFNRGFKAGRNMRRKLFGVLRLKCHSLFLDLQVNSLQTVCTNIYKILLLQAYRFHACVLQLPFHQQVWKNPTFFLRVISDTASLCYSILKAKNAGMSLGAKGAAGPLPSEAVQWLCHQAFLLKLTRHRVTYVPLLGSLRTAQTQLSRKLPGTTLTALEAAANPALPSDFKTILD

EKVX = assay: Antiproliferative activity against human EKVX cells assessed as cell growth at 10 uM; type: functional; details: read-out: Activity; in short: as §2
[5] = target: Telomerase reverse transcriptase (Homo sapiens) (UniProt O14746); assay: Inhibition of TERT in human H1299 cells assessed as residual transcriptional activity at 10 uM after 24 hrs by SEAP reporter gene assay; values are per cent of control
MOLT-4 = assay: Antiproliferative activity against human MOLT4 cells assessed as cell growth at 10 uM; type: functional; details: read-out: Activity; in short: as §2
SF-268 = assay: Antiproliferative activity against human SF268 cells assessed as cell growth at 10 uM; type: functional; details: read-out: Activity; in short: as §2
CAKI-1 = assay: Antiproliferative activity against human Caki1 cells assessed as cell growth at 10 uM; type: functional; details: read-out: Activity; in short: as §2
DU-145 = assay: Antiproliferative activity against human DU145 cells assessed as cell growth at 10 uM; type: functional; details: read-out: Activity; in short: as §2
MDA-MB-435 = assay: Antiproliferative activity against human MDA-MB-435 cells assessed as cell growth at 10 uM; type: functional; details: read-out: Activity; in short: as §2
NCI-H460 = assay: Antiproliferative activity against human NCI-H460 cells assessed as cell growth at 10 uM; type: functional; details: read-out: Activity; in short: as §2
LOX IMVI = assay: Antiproliferative activity against human LOXIMVI cells assessed as cell growth at 10 uM; type: functional; details: read-out: Activity; in short: as §2
U-251 = assay: Antiproliferative activity against human U251 cells assessed as cell growth at 10 uM; type: functional; details: read-out: Activity; in short: as §1
NCI-H322M = assay: Antiproliferative activity against human NCI-H322M cells assessed as cell growth at 10 uM; type: functional; details: read-out: Activity; in short: as §2
SF-295 = assay: Antiproliferative activity against human SF295 cells assessed as cell growth at 10 uM; type: functional; details: read-out: Activity; in short: as §2
UACC-257 = assay: Antiproliferative activity against human UACC257 cells assessed as cell growth at 10 uM; type: functional; details: read-out: Activity; in short: as §1
MDA-MB-231 = assay: Antiproliferative activity against human MDA-MB-231 cells assessed as cell growth at 10 uM; type: functional; details: read-out: Activity; in short: as §2
[6] = target: Telomerase reverse transcriptase (Homo sapiens) (UniProt O14746); assay: Inhibition of telomerase in human H1299 cells up to 100 uM by TRAP assay; type: cell-based
In short: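 PCR-based telomeric repeat amplification protocol (TRAP). The telomerase source was total lysate of H1299 lung cancer cells, with protein measured against BSA standards. Controls were extract without inhibitor and RNase A-treated extract.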

NCI-H522 = assay: Antiproliferative activity against human NCI-H522 cells assessed as cell growth at 10 uM; type: functional; details: read-out: Activity; in short: as §2

SMILES: O=C1c2ccccc2C(=O)c2c1ccc1nsnc21
- growth at 10 µM (SNB-75): 79%
- growth at 10 µM (HL-60(TB)): -21.8%
- growth at 10 µM (OVCAR-8): -10.1%
- growth at 10 µM (SR): 4.96%
- viability at 100 µM [1]: 17%
- growth at 10 µM (HT-29): 117%
- growth at 10 µM (OVCAR-5): -20.1%
- growth at 10 µM (SK-OV-3): 101%
- growth at 10 µM (SW-620): 7.3%
- growth at 10 µM (UACC-62): -82.3%
- growth at 10 µM (UO-31): -79.3%
- growth at 10 µM (SK-MEL-2): -73.2%
- growth at 10 µM (SN12C): -73.3%
- growth at 10 µM (SK-MEL-5): 8.52%
- growth at 10 µM (HCT-116): -50%
- growth at 10 µM (K562): 49.6%
- growth at 10 µM (NCI/ADR-RES): -2.53%
- viability at 10 µM [2]: 16%
- growth at 10 µM (MCF7): -50.7%
- growth at 10 µM (NCI-H226): 97.8%
- growth at 10 µM (T47D): -45.5%
- growth at 10 µM (SF-539): -47.1%
- growth at 10 µM (ACHN): -94.3%
- growth at 10 µM (COLO 205): 112%
- growth at 10 µM (HCC 2998): -0.74%
- growth at 10 µM (NCI-H23): 16.1%
- growth at 10 µM [3]: -28%
- residual activity [4]: 89%
- growth at 10 µM (EKVX): 103%
- residual activity [5]: 10%
- growth at 10 µM (MOLT-4): -40.1%
- growth at 10 µM (SF-268): 16.3%
- growth at 10 µM (CAKI-1): 1.97%
- growth at 10 µM (DU-145): 40.8%
- growth at 10 µM (MDA-MB-435): -87.9%
- growth at 10 µM (NCI-H460): 77.4%
- growth at 10 µM (LOX IMVI): -50.6%
- growth at 10 µM (U-251): -89.3%
- growth at 10 µM (NCI-H322M): 126%
- growth at 10 µM (SF-295): 126%
- growth at 10 µM (UACC-257): -83.1%
- growth at 10 µM (MDA-MB-231): -17.3%
- inhibition [6]: inactive

SMILES: O=C1c2ccccc2C(=O)c2c1ccc1nccnc21
- growth at 10 µM (SNB-75): 105%
- growth at 10 µM (HL-60(TB)): 102%
- growth at 10 µM (OVCAR-8): 47.5%
- growth at 10 µM (SR): 82.9%
- viability at 100 µM [1]: 6%
- growth at 10 µM (HT-29): 81.9%
- growth at 10 µM (OVCAR-5): 107%
- growth at 10 µM (SK-OV-3): 78.2%
- growth at 10 µM (SW-620): 39.2%
- growth at 10 µM (UACC-62): 90.5%
- growth at 10 µM (UO-31): 51.5%
- growth at 10 µM (SK-MEL-2): 6.66%
- growth at 10 µM (SN12C): 64.7%
- growth at 10 µM (SK-MEL-5): 66.6%
- growth at 10 µM (HCT-116): 53.3%
- growth at 10 µM (K562): 37.2%
- growth at 10 µM (NCI/ADR-RES): 68%
- viability at 10 µM [2]: 13%
- growth at 10 µM (MCF7): 39.7%
- growth at 10 µM (NCI-H226): 86.7%
- growth at 10 µM (T47D): 85.2%
- growth at 10 µM (SF-539): 40.7%
- growth at 10 µM (ACHN): 46.5%
- growth at 10 µM (COLO 205): 71.6%
- growth at 10 µM (HCC 2998): -7.15%
- growth at 10 µM (NCI-H23): 65.1%
- residual activity [4]: 105%
- growth at 10 µM (EKVX): 82.6%
- residual activity [5]: 26%
- growth at 10 µM (MOLT-4): 22.9%
- growth at 10 µM (SF-268): 68%
- growth at 10 µM (CAKI-1): 87.9%
- growth at 10 µM (DU-145): 93.3%
- growth at 10 µM (MDA-MB-435): 102%
- growth at 10 µM (NCI-H460): 31.7%
- growth at 10 µM (LOX IMVI): 44.2%
- growth at 10 µM (U-251): 63.5%
- growth at 10 µM (NCI-H322M): 96.3%
- growth at 10 µM (SF-295): 80.8%
- growth at 10 µM (UACC-257): 91.1%
- growth at 10 µM (MDA-MB-231): 81.4%
- inhibition [6]: inactive
- growth at 10 µM (NCI-H522): 24.1%
